Laboratory results from ChEMBL document CHEMBL2169868, “Flavone-based novel antidiabetic and antidyslipidemic agents” (J Med Chem, 2012).

Columns and labels:
[1] = tested on: Syrian golden hamster; test: Antidyslipidemic activity in high fructose and high-fat diet fed dyslipidemic Syrian golden hamster model assessed as increase in HDL-cholesterol level at 10 to 100 mg/kg/day for 7 days; type: functional, organism-based; conditions: Mesocricetus auratus
Outline: (§1)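 Syrian golden hamsters fed high-fructose high-fat diet; oral dosing in 1% gum acacia at 10, 30, 100 mg/kg (or 25 mg/kg) for 7 days, sham control given vehicle; plasma TG, cholesterol, LDL-C, HDL-C, glycerol and NEFA (kits), lipoprotein lipase activity and body weight; % change versus HFD control, six hamsters per group.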

[2] = tested on: Rattus norvegicus; test: AUC in Sprague-Dawley rat at 25 mg/kg, po by LC-MS/MS method; conditions: in vivo
[3] = tested on: Syrian golden hamster; test: Antidyslipidemic activity in high fructose and high-fat diet fed dyslipidemic Syrian golden hamster model assessed as reduction in glycerol level at 30 mg/kg/day, po for 7 day, po; type: functional, Mesocricetus auratus; parameters: scale not given: the % may be the effect or the level left; outline: as §1
[4] = tested on: Syrian golden hamster; test: Antidyslipidemic activity in high fructose and high-fat diet fed dyslipidemic Syrian golden hamster model assessed as reduction in cholesterol level at 25 mg/kg/day for 7 days; type: functional, Mesocricetus auratus; parameters: scale not given: the % may be the effect or the level left
[5] = tested on: Syrian golden hamster; test: Antidyslipidemic activity in high fructose and high-fat diet fed dyslipidemic Syrian golden hamster model assessed as reduction in LDL-cholesterol level at 30 mg/kg/day, po for 7 day, po; type: functional, Mesocricetus auratus; parameters: scale not given: the % may be the effect or the level left; outline: as §1
[6] = tested on: Mus musculus; test: Antihyperglycemic activity in diabetic C57BL/KsJ db/db mouse model assessed as improvement in glucose tolerance in hyperglycemia at 25 mg/kg, po qd for 10 days; type: functional
Outline: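 Male/female C57BL/KsJ db/db mice, 12−18 weeks, 40−50 g, selected for glucose 200−350 mg/dL. Oral dosing daily for 10 days. OGTT on day 10 after an overnight fast: compound at −30 min, then 3 g/kg oral glucose at 0 min. Glucose read at 30, 60, 90 and 120 min. AUC taken versus vehicle, 5 mice per group.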

[7] = tested on: Mus musculus; test: Antidyslipidemic activity in diabetic C57BL/KsJ db/db mouse model assessed as increase in plasma HDL-cholesterol level at 25 mg/kg, po qd for 10 days; type: functional
Outline: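 db/db mice (blood glucose 200−350, TG 170−250, cholesterol 170−250, HDL-C 32−40 mg/dL) dosed orally at 25 mg/kg daily for 10 days; retro-orbital blood taken on day 11 for plasma TG, cholesterol and HDL-C (and HDL-C/CHOL ratio); mean % change versus vehicle control, 5 mice per group; Student t test.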

[8] = tested on: Syrian golden hamster; test: Antidyslipidemic activity in high fructose and high-fat diet fed dyslipidemic Syrian golden hamster model assessed as reduction in NEFA level at 10 mg/kg/day, po for 7 day, po; type: functional, Mesocricetus auratus; parameters: scale not given: the % may be the effect or the level left; outline: as §1
[9] = Mean residence time in Sprague-Dawley rat at 25 mg/kg, po by LC-MS/MS method; type: ADME, organism-based; parameters: dose 25 mg/kg, route oral; conditions: in vivo
Outline: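 Male Sprague−Dawley rats given a single 25 mg/kg oral dose (aqueous 0.5% methyl cellulose suspension for one compound). Blood drawn from 0.08 to 48 h. LC-MS/MS, linear range 0.78−400 ng/mL.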

CC(C)(C)NC[C@H](O)COc1ccc2c(=O)cc(-c3cc(OCc4ccccc4)cc(OCc4ccccc4)c3)oc2c1
Activity [1]: Dose-dependent effect | AUC [2]: 1798.22 ng·h/mL | Activity [3]: 25.7% | Activity [4]: 24.4% | Activity [5]: 34.6% | Activity [6]: 38.8% | Activity [7]: 33.2% | Activity [8]: 13.1% | MRT [9]: 30.3 h
